Assay outcomes from PubChem.
HKDC1 act – HKDC1 (human) hexokinase activation. activity change, negative = activation, % at 20 µM. recombinant HKDC1, G6PDH/diaphorase resazurin fluorescence; active compounds read low. Q2TB90. 340,000 compounds, 0.056% hits. AID 493187;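 active = activation of 40% or more at 20 µM, a change of -40% or lower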
Target sequence (Q2TB90 whole entry, looked up): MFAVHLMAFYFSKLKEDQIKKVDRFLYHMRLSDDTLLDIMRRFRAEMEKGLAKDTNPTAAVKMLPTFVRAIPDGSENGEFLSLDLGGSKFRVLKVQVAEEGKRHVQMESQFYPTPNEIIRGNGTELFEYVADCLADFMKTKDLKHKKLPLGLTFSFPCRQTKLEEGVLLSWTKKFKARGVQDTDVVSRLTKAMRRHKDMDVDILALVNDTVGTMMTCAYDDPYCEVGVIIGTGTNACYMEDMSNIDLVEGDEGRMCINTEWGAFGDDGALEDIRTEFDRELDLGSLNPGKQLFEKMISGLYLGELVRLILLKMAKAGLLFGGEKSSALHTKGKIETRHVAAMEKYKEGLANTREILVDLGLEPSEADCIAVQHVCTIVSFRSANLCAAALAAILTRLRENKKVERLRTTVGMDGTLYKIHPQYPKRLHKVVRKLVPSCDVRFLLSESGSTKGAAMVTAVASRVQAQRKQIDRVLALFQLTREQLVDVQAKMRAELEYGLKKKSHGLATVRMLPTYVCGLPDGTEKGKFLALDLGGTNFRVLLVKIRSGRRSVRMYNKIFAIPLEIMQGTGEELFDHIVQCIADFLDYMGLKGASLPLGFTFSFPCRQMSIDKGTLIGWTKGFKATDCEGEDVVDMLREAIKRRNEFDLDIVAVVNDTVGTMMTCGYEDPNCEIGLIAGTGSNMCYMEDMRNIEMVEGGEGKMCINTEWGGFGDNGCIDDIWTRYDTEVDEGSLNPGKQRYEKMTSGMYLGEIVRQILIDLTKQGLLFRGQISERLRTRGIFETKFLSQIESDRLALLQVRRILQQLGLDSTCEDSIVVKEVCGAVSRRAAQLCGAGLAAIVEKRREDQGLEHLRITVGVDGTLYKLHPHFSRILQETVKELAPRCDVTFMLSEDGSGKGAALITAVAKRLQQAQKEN
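Dosing: single compound dose of 20 µM, 1% DMSO final / Test system: in-house human HKDC1 enzyme, G6PDH and diaphorase coupling enzymes / Quantity: 5 µg/mL HKDC1 final / Incubation: enzyme reaction 90 min, room temperature, in dark / Buffer or medium: pH 8.0 Tris with MgCl2 / Detection: coupled resazurin-to-resorufin fluorescence, Ex 525/Em 613 nm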
* marks the source's active call; other numbers are inactive results. A selection follows.

For Cc1cc(C)n(Cc2ccc(C(=O)N/N=C/c3ccc(-c4ccc([N+](=O)[O-])cc4)o3)o2)n1 the results were HKDC1 act 66.
CCC(c1ccccc1)C(CC)c1cc(O)c(O)c(O)c1 (stereo not given) was read as HKDC1 act 42.
For CCCCNC(=O)c1sc(=S)n2c1[nH]c(=O)c1ccc(C(=O)NCCc3ccc(OC)c(OC)c3)cc12 the results were HKDC1 act 48.
CCCCC(=O)NC(c1ccc(N(CC)CC)cc1)c1ccc2cccnc2c1O (stereo not given) was read as HKDC1 act -46*.
For N#CC(C#N)=c1ccc2c(c1)N1C3=C(CCCC3)CC3CCCCC31N=2 (stereo not given) the results were HKDC1 act 39.
Screening CCCc1nc2c(c(=O)c3ccccc3n2C)c(=O)n1-c1ccc(F)cc1 returned HKDC1 act 51.
CC(=O)C1=C(c2ccc(Br)cc2)C(=O)c2ccccc2C1=O was read as HKDC1 act 83.
Oc1ccc2ccccc2c1C=NC1CCCCC1 was read as HKDC1 act 35.
For CC(=NNC(=O)c1ccncc1)c1ccc(O)cc1O the results were HKDC1 act -40*.
Screening COc1ccc(N2CCN(C(=O)CSc3nnc4c(C)cc5c(C)cc(C)cc5n34)CC2)cc1 returned HKDC1 act 43.
O=S(=O)(O)c1ccc(O)c2cc(Nc3ccccc3)ccc12 was read as HKDC1 act 65.
O=C(O)c1ccc(-c2ccc(/C=c3/sc4nc5ccccc5n4c3=O)o2)cc1Cl was read as HKDC1 act 45.
`Oc1ccc(/C=N/Nc2ncc(Br)cn2)c(O)c1` gave HKDC1 act 39.
Screening Oc1c(Br)cc(Br)cc1/C=N/c1nc2c(s1)CCCC2 returned HKDC1 act 37.
`COc1ccc2c(c1)c(=O)oc1c(C)c(OCc3cc(C(=O)O)oc3C)ccc12` gave HKDC1 act 79.
`CCOC(=O)c1ccc(NC(=O)CSc2ccc(-c3ccccn3)nn2)cc1` gave HKDC1 act 37.
For CCc1ccc(S(=O)(=O)Nc2ccc(O)c3ccccc23)cc1 the results were HKDC1 act 44.
Screening COC(=O)CCC(=O)Nc1sc(Cc2ccccc2)c(C)c1C(N)=O returned HKDC1 act -44*.
For C[c-]1[c-](C)[c-](C)[c-](C)[c-]1C.[Fe].c1cc2nccc(N3CCCC3)[c-]2c1 (stereo not given) the results were HKDC1 act 49.
Cc1ccc2cc(C=C(C#N)C#N)c(N3CCCCC3)nc2c1 was read as HKDC1 act 41.
Screening COc1ccc(C2=CC3=C(Br)C(=O)C(C)(OC(=O)c4cccs4)C(=O)C3=CO2)cc1 (stereo not given) returned HKDC1 act 50.
`CCCc1nc2oc3c(NCCOCCO)ncnc3c2c2c1COC(C)(C)C2` gave HKDC1 act 39.
`COc1ccc(OC)c2[nH]c(=O)c(CCNC(=O)c3cc4ccccc4o3)cc12` gave HKDC1 act 38.
Screening [S-]c1nnc(-c2ccc(Br)cc2)n1-c1ccccc1.[Zn+2] returned HKDC1 act 49.
For COC1=CC(=O)C(C2CC(=O)c3c(O)cc(O)cc3O2)=CC1=O (stereo not given) the results were HKDC1 act 60.
For O=C(/C=C/Sc1ccccc1)c1ccccc1 the results were HKDC1 act 36.
COC(=O)c1ccc(NCc2c(O)ccc(O)c2Br)cc1Cl was read as HKDC1 act 45.
O=[N+]([O-])c1ccc(NN=Cc2ccc(O)cc2O)nc1 was read as HKDC1 act 37.
O=C(Nc1ccc(Nc2ccncc2)cc1)c1ccc(Nc2ccnc3ccc([N+](=O)[O-])cc23)cc1 was read as HKDC1 act 44.
COC(=O)c1ccccc1NC1=C/C(=N\S(=O)(=O)c2ccc(C(=O)O)cc2)c2ccccc2C1=O was read as HKDC1 act 82.
`O=S(=O)(c1ccc(N=C2NN=C(c3cc(F)ccc3F)CS2)cc1)N1CCOCC1` gave HKDC1 act -308*.
COc1ncnc2c1oc1nc(C(C)C)c3c(c12)CC(C)(C)OC3 was read as HKDC1 act 53.
Screening O=C(C#Cc1ccccc1)c1cccc([N+](=O)[O-])c1 returned HKDC1 act 37.
`CC1(C)C(=O)Nc2ccccc2N1C(=O)COC(=O)c1cc(Cl)cc(Cl)c1` gave HKDC1 act -41*.
For Cc1nn(-c2ccccc2)c(Cl)c1CN(C(=O)CCl)c1ccc(Cl)cc1 the results were HKDC1 act 38.
N=C1/C(=C/c2coc3ccccc3c2=O)C(=O)N=C2SC(c3ccco3)=NN12 was read as HKDC1 act 38.
For O=Cc1[nH]c2ccccc2c1N(C(=O)CCl)c1ccccc1 the results were HKDC1 act 35.
O=C1C(N2CCOCC2)=C(n2nnc3ccccc32)C(=O)c2ccccc21 was read as HKDC1 act 43.
Cc1cc(SCC(=O)c2cccc([N+](=O)[O-])c2)nc(=O)[nH]1 was read as HKDC1 act -54*.
O=C1C(Cl)=C(N2CCCCC2)C(=O)C(Cl)=C1c1cnc(N2CCCCC2)s1 was read as HKDC1 act 70.
O=C1C(Cl)=C(N2CCN(c3ccccc3[N+](=O)[O-])CC2)C(=O)c2ccccc21 was read as HKDC1 act 40.
For Cc1ccc(S(=O)(=O)Nc2ccc(O)c3ccccc23)c(C)c1 the results were HKDC1 act 52.
Screening Fc1ccc(N2C(=S)SC(=Nc3ccccc3)C2=Nc2ccccc2)cc1 returned HKDC1 act -50*.
Screening Cc1cc([N+](=O)[O-])nn1CC(=O)N/N=C/c1ccc(O)cc1O returned HKDC1 act -49*.
`CC(C)c1nc2oc3c(=O)[nH]cnc3c2c2c1COC(C)(C)C2` gave HKDC1 act 36.
For Cc1ccccc1N=C1NN=C(c2ccccc2F)CS1 the results were HKDC1 act -47*.
For COc1cc(/C=C2\SC(=O)N(c3cccc(Cl)c3)C2=O)cc([N+](=O)[O-])c1O the results were HKDC1 act 51.
`O=C(CN1CCCc2ccccc21)N/N=C/c1ccc(O)cc1O` gave HKDC1 act -43*.
CC(C)c1nc2oc3c(NCCO)ncnc3c2c2c1COC(C)(C)C2 was read as HKDC1 act 46.
`Cc1cc(C)c2c(=N)c3ccccc3n(CCCCCCCCn3c4ccccc4c(=N)c4c(C)cc(C)nc43)c2n1` gave HKDC1 act 74.
`CC(=O)Nc1ccc2cc3ccc(NC(C)=O)cc3nc2c1` gave HKDC1 act 43.
Screening CCCCNC(=O)c1sc(=S)n2c1[nH]c(=O)c1ccccc12 returned HKDC1 act 38.
O=c1cc(O)c2sc(Nc3ccc(Cl)c(F)c3)nc2[nH]1 was read as HKDC1 act 39.
O=C(CCNC(=O)c1ccc([N+](=O)[O-])cc1)NCCC1=CCCCC1 was read as HKDC1 act 35.
O=C(c1c[nH]c(C(=O)C(Cl)(Cl)Cl)c1)c1ccccc1F was read as HKDC1 act 37.
O=C1CSC(=S)N1Nc1ccccc1 was read as HKDC1 act -44*.
C=CC(=O)N1C/C(=C/c2ccc(Cl)cc2)C(=O)/C(=C\c2ccc(Cl)cc2)C1 was read as HKDC1 act 45.
Screening Cc1cc(SCC(=O)N/N=C/c2ccc(O)c(O)c2O)c(C)cc1Br returned HKDC1 act 45.
`CC(=NNC(=S)Nc1cccc(Cl)c1)c1ccccn1` gave HKDC1 act -46*.
